Measurements published in ChEMBL document CHEMBL3596093, “Synthesis and antimicrobial evaluation of 5-aryl-1,2,4-triazole-3-thione derivatives containing a rhodanine moiety” (2015).
In brackets after ≈: the same amount, converted by molar mass.

Experiments:
Pseudomonas aeruginosa [1] = test: Antibacterial activity against Pseudomonas aeruginosa 2004 after 24 hrs by two-fold serial dilution method; format: functional; conditions: Pseudomonas aeruginosa, 2004, 24 h
Summary of the method: (§1)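 Strains grown to mid-log phase in Mueller-Hinton broth, then diluted 1000-fold in the same broth to about 10^5 CFU/mL. Compounds were made up as DMSO stocks and two-fold serially diluted from a final top concentration of 64 µg/mL. Incubation was 37 °C for 24 h. Growth was read as absorbance at 630 nm on a microplate reader. MIC assays were run in triplicate.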

Escherichia coli [2] = test: Antibacterial activity against Escherichia coli KCTC 1924 after 24 hrs by two-fold serial dilution method; format: functional; conditions: KCTC 1924, 24 h; summary of the method: as §1
Staphylococcus aureus [3] = test: Bactericidal activity against quinolone-resistant Staphylococcus aureus CCARM 3519 after 24 hrs by agar plate method; format: functional; conditions: CCARM 3519, 24 h
Summary of the method: (§2)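 5 µL from each well without visible growth plated on fresh Mueller-Hinton agar, then 37 °C for a further 24 h. MBC is the lowest concentration giving no visible colonies. Run in triplicate.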

Staphylococcus aureus [4] = test: Bactericidal activity against quinolone-resistant Staphylococcus aureus CCARM 3505 after 24 hrs by agar plate method; format: functional; conditions: CCARM 3505, 24 h; summary of the method: as §2
Staphylococcus aureus [5] = test: Ratio of MBC to MIC for Staphylococcus aureus KCTC 503; format: functional
Summary of the method: (§3)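 The ratio divides MBC by MIC for the same strain. MIC comes from two-fold broth microdilution in Mueller-Hinton broth (about 10^5 CFU/mL, 37 °C, 24 h, absorbance at 630 nm). MBC comes from subculturing 5 µL from clear wells onto Mueller-Hinton agar for another 24 h at 37 °C, taken as the lowest concentration with no colonies.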

Staphylococcus aureus [6] = test: Antibacterial activity against methicillin-resistant Staphylococcus aureus CCARM 3167 after 24 hrs by two-fold serial dilution method; format: functional; conditions: CCARM 3167, 24 h
Summary of the method: (§4)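 Broth microdilution MIC. Bacteria grown to mid-log phase in Mueller-Hinton broth, diluted 1000-fold, about 10^5 CFU/mL. Compounds from DMSO stocks, two-fold serial dilution from a final 64 µg/mL. Incubation at 37 °C for 24 h. Growth read as absorbance at 630 nm on a microplate reader. Run in triplicate.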

Staphylococcus aureus [7] = test: Bactericidal activity against methicillin-resistant Staphylococcus aureus CCARM 3506 after 24 hrs by agar plate method; format: functional; conditions: CCARM 3506, 24 h; summary of the method: as §2
Staphylococcus aureus [8] = test: Bactericidal activity against methicillin-resistant Staphylococcus aureus CCARM 3167 after 24 hrs by agar plate method; format: functional; conditions: CCARM 3167, 24 h; summary of the method: as §2
Staphylococcus aureus [9] = test: Antibacterial activity against quinolone-resistant Staphylococcus aureus CCARM 3519 after 24 hrs by two-fold serial dilution method; format: functional; conditions: CCARM 3519, 24 h; summary of the method: as §4
Staphylococcus aureus [10] = test: Bactericidal activity against Staphylococcus aureus KCTC 503 after 24 hrs by agar plate method; format: functional; conditions: KCTC 503, 24 h; summary of the method: as §2
Streptococcus mutans [11] = test: Antibacterial activity against Streptococcus mutans 3065 after 24 hrs by two-fold serial dilution method; format: functional; conditions: Streptococcus mutans, 3065, 24 h; summary of the method: as §1
Pseudomonas aeruginosa [12] = test: Antibacterial activity against Pseudomonas aeruginosa 2742 after 24 hrs by two-fold serial dilution method; format: functional; conditions: Pseudomonas aeruginosa, 2742, 24 h; summary of the method: as §1
Streptococcus mutans [13] = test: Bactericidal activity against Streptococcus mutans 3065 after 24 hrs by agar plate method; format: functional; conditions: Streptococcus mutans, 3065, 24 h
Summary of the method: (§5)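 Samples of 5 µL from MIC wells with no visible growth were plated onto fresh Mueller-Hinton agar and incubated a further 24 h at 37 °C. MBC is the lowest concentration giving no visible colony growth on the agar. Assays were run in triplicate.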

Staphylococcus aureus [14] = test: Antibacterial activity against Staphylococcus aureus KCTC 209 after 24 hrs by two-fold serial dilution method; format: functional; conditions: KCTC 209, 24 h; summary of the method: as §1
[15] = test system: Staphylococcus aureus subsp. aureus RN4220; test: Ratio of MBC to MIC for Staphylococcus aureus RN4220; format: functional; summary of the method: as §3
Staphylococcus aureus [16] = test: Antibacterial activity against methicillin-resistant Staphylococcus aureus CCARM 3506 after 24 hrs by two-fold serial dilution method; format: functional; conditions: CCARM 3506, 24 h; summary of the method: as §4
Staphylococcus aureus [17] = test: Antibacterial activity against quinolone-resistant Staphylococcus aureus CCARM 3505 after 24 hrs by two-fold serial dilution method; format: functional; conditions: CCARM 3505, 24 h; summary of the method: as §4
Salmonella typhimurium = test: Antibacterial activity against Salmonella typhimurium 2421 after 24 hrs by two-fold serial dilution method; format: functional, Salmonella enterica subsp. enterica serovar Typhimurium; conditions: Salmonella enterica, 2421, 24 h; summary of the method: as §1
Escherichia coli [18] = test: Antibacterial activity against Escherichia coli CCARM 1356 after 24 hrs by two-fold serial dilution method; format: functional; conditions: CCARM 1356, 24 h; summary of the method: as §1
Staphylococcus aureus [19] = test: Bactericidal activity against Staphylococcus aureus RN4220 after 24 hrs by agar plate method; format: functional; conditions: RN4220, 24 h; summary of the method: as §5
Staphylococcus aureus [20] = test: Antibacterial activity against Staphylococcus aureus RN4220 after 24 hrs by two-fold serial dilution method; format: functional; conditions: RN4220, 24 h; summary of the method: as §4
Staphylococcus aureus [21] = test: Antibacterial activity against Staphylococcus aureus KCTC 503 after 24 hrs by two-fold serial dilution method; format: functional; conditions: KCTC 503, 24 h; summary of the method: as §1
Candida albicans [22] = test: Antifungal activity against Candida albicans 7535 after 24 hrs by two-fold serial dilution method; format: functional; conditions: Candida albicans, 7535, 24 h
Staphylococcus aureus [23] = test: Bactericidal activity against Staphylococcus aureus KCTC 209 after 24 hrs by agar plate method; format: functional; conditions: KCTC 209, 24 h; summary of the method: as §5
Escherichia coli [24] = test: Bactericidal activity against Escherichia coli KCTC 1924 after 24 hrs by agar plate method; format: functional; conditions: KCTC 1924, 24 h; summary of the method: as §5
Escherichia coli [25] = test: Ratio of MBC to MIC for Escherichia coli KCTC 1924; format: functional; summary of the method: as §3
Candida albicans [26] = test: Fungicidal activity against Candida albicans 7535 after 24 hrs by agar plate method; format: functional; conditions: Candida albicans, 7535, 24 h
Staphylococcus aureus [27] = test: Ratio of MBC to MIC for Staphylococcus aureus KCTC 209; format: functional; summary of the method: as §3

| SMILES | MIC (Pseudomonas aeruginosa [1]) [µg/mL] | MIC (Escherichia coli [2]) [µg/mL] | MBC (Staphylococcus aureus [3]) [µg/mL] | MBC (Staphylococcus aureus [4]) [µg/mL] | MIC (Staphylococcus aureus [6]) [µg/mL] | MBC (Staphylococcus aureus [7]) [µg/mL] | MBC (Staphylococcus aureus [8]) [µg/mL] | MIC (Staphylococcus aureus [9]) [µg/mL] | MBC (Staphylococcus aureus [10]) [µg/mL] | MIC (Streptococcus mutans [11]) [µg/mL] | MIC (Pseudomonas aeruginosa [12]) [µg/mL] | MBC (Streptococcus mutans [13]) [µg/mL] | MIC (Staphylococcus aureus [16]) [µg/mL] | MIC (Staphylococcus aureus [17]) [µg/mL] | MIC (Salmonella typhimurium) [µg/mL] | MIC (Escherichia coli [18]) [µg/mL] | MBC (Staphylococcus aureus [19]) [µg/mL] | MIC (Staphylococcus aureus [20]) [µg/mL] | MIC (Staphylococcus aureus [21]) [µg/mL] | MIC (Candida albicans [22]) [µg/mL] | further results |
| --- | --- | --- | --- | --- | --- | --- | --- | --- | --- | --- | --- | --- | --- | --- | --- | --- | --- | --- | --- | --- | --- |
| O=C(O)[C@H](Cc1ccccc1)N1C(=O)/C(=C/c2ccc(/C=N/n3c(-c4ccccc4)n[nH]c3=S)cc2)SC1=S | > 128 | > 128 | 32 (≈ 56 µM) | 32 (≈ 56 µM) | 8 (≈ 14 µM) | 32 (≈ 56 µM) | 16 (≈ 28 µM) | 8 (≈ 14 µM) | 8 (≈ 14 µM) | 8 (≈ 14 µM) | > 128 | 16 (≈ 28 µM) | 8 (≈ 14 µM) | 8 (≈ 14 µM) | > 128 | > 128 | 16 (≈ 28 µM) | 8 (≈ 14 µM) | 8 (≈ 14 µM) | > 64 | Ratio (Staphylococcus aureus [5]): <=4; MIC (Staphylococcus aureus [14]): > 64 µg/mL; Ratio [15]: 2 |
| O=C(O)[C@H](Cc1ccccc1)N1C(=O)/C(=C/c2ccc(/C=N/n3c(-c4ccccc4Cl)n[nH]c3=S)cc2)SC1=S | > 128 | > 128 | > 128 | > 128 | 16 (≈ 26.4 µM) | 64 (≈ 106 µM) | 32 (≈ 52.8 µM) | 16 (≈ 26.4 µM) | 64 (≈ 106 µM) | 16 (≈ 26.4 µM) | > 128 | > 128 | 16 (≈ 26.4 µM) | 16 (≈ 26.4 µM) | > 128 | > 128 | 32 (≈ 52.8 µM) | 16 (≈ 26.4 µM) | 16 (≈ 26.4 µM) | > 64 | Ratio (Staphylococcus aureus [5]): <=4; MIC (Staphylococcus aureus [14]): > 64 µg/mL; Ratio [15]: 2 |
| O=C(O)[C@H](Cc1ccccc1)N1C(=O)/C(=C/c2ccc(/C=N/n3c(-c4cccc(Cl)c4)n[nH]c3=S)cc2)SC1=S | > 128 | 8 (≈ 13.2 µM) | 32 (≈ 52.8 µM) | 32 (≈ 52.8 µM) | 8 (≈ 13.2 µM) | 16 (≈ 26.4 µM) | 8 (≈ 13.2 µM) | 8 (≈ 13.2 µM) | 16 (≈ 26.4 µM) | 4 (≈ 6.6 µM) | > 128 | > 32 | 16 (≈ 26.4 µM) | 8 (≈ 13.2 µM) | > 128 | > 128 | 8 (≈ 13.2 µM) | 8 (≈ 13.2 µM) | 8 (≈ 13.2 µM) | 8 (≈ 13.2 µM) | Ratio (Staphylococcus aureus [5]): <=4; MBC (Staphylococcus aureus [23]): 16 µg/mL (≈ 26.4 µM); MBC (Escherichia coli [24]): 8 µg/mL (≈ 13.2 µM); MIC (Staphylococcus aureus [14]): 8 µg/mL (≈ 13.2 µM); Ratio (Escherichia coli [25]): <=4; MFC (Candida albicans [26]): 8 µg/mL (≈ 13.2 µM); Ratio (Staphylococcus aureus [27]): 2 |
| O=C(O)[C@H](Cc1ccccc1)N1C(=O)/C(=C/c2ccc(/C=N/n3c(-c4ccccc4Br)n[nH]c3=S)cc2)SC1=S | > 128 | > 128 | 32 (≈ 49.2 µM) | 32 (≈ 49.2 µM) | 8 (≈ 12.3 µM) | 32 (≈ 49.2 µM) | 16 (≈ 24.6 µM) | 8 (≈ 12.3 µM) | 8 (≈ 12.3 µM) | 8 (≈ 12.3 µM) | > 128 | 32 (≈ 49.2 µM) | 16 (≈ 24.6 µM) | 8 (≈ 12.3 µM) | > 128 | > 128 | 16 (≈ 24.6 µM) | 8 (≈ 12.3 µM) | 8 (≈ 12.3 µM) | > 64 | Ratio (Staphylococcus aureus [5]): <=4; MIC (Staphylococcus aureus [14]): > 64 µg/mL; Ratio [15]: 2 |
| COc1c(N2CCNC(C)C2)c(F)cc2c(=O)c(C(=O)O)cn(C3CC3)c12 (centres undefined) [GATIFLOXACIN] | 1 (≈ 2.66 µM) | 2 (≈ 5.33 µM) | 4 (≈ 10.7 µM) | 8 (≈ 21.3 µM) | 2 (≈ 5.33 µM) | 2 (≈ 5.33 µM) | 2 (≈ 5.33 µM) | 4 (≈ 10.7 µM) | 4 (≈ 10.7 µM) | 0.5 (≈ 1.33 µM) | 1 (≈ 2.66 µM) | 0.5 (≈ 1.33 µM) | 2 (≈ 5.33 µM) | 8 (≈ 21.3 µM) | 0.5 (≈ 1.33 µM) | 16 (≈ 42.6 µM) | 0.25 (≈ 0.666 µM) | 0.25 (≈ 0.666 µM) | 4 (≈ 10.7 µM) | 0.5 (≈ 1.33 µM) | MBC (Staphylococcus aureus [23]): 2 µg/mL (≈ 5.33 µM); MBC (Escherichia coli [24]): 2 µg/mL (≈ 5.33 µM); MIC (Staphylococcus aureus [14]): 2 µg/mL (≈ 5.33 µM); MFC (Candida albicans [26]): 0.5 µg/mL (≈ 1.33 µM) |
| COc1c(N2C[C@@H]3CCCN[C@@H]3C2)c(F)cc2c(=O)c(C(=O)O)cn(C3CC3)c12 [MOXIFLOXACIN] | 2 (≈ 4.98 µM) | – | 4 (≈ 9.96 µM) | 4 (≈ 9.96 µM) | 1 (≈ 2.49 µM) | 1 (≈ 2.49 µM) | 1 (≈ 2.49 µM) | 4 (≈ 9.96 µM) | 2 (≈ 4.98 µM) | 0.25 (≈ 0.623 µM) | – | 0.25 (≈ 0.623 µM) | 1 (≈ 2.49 µM) | 4 (≈ 9.96 µM) | 0.5 (≈ 1.25 µM) | 128 (≈ 319 µM) | 0.25 (≈ 0.623 µM) | 0.25 (≈ 0.623 µM) | 2 (≈ 4.98 µM) | 0.5 (≈ 1.25 µM) | MFC (Candida albicans [26]): 0.5 µg/mL (≈ 1.25 µM) |
